Measured values pooled from the literature.
Lines come from different studies, so protocols differ.

| Structure (SMILES) | target or system | test | system | conditions | measurement | value |
| --- | --- | --- | --- | --- | --- | --- |
| CC1=NN(CNc2ccccn2)C(=O)C1=NNn1c(-c2ccccc2)nc2ccccc2c1=O | Vibrio cholerae | microbial growth, broth dilution | – | 24 h | MIC | 55.2 µM |
| COc1ccc(OS(=O)(=O)NC(=O)CCCCc2ccccc2)cc1 | Bacillus anthracis | microbial growth | STERNE34F2 | – | MIC | 200 µg/mL |
| CN1C(=O)CC(=O)N(c2ccccc2)c2cc(Cl)ccc21 | – | MES seizures | rat | intraperitoneal | ED50 | 36.3 mg/kg |
| O=C(O)CCCCCCCCCCCCCCCc1ccccc1 | Leishmania infantum | parasite growth | mouse Splenocyte | 72 h, intracellular, amastigote | IC50 | 3 to 6 µM |
| CN[C@H](CC(C)C)C(=O)N[C@H]1C(=O)N[C@@H](CC(N)=O)C(=O)N[C@H]2C(=O)N[C@H]3C(=O)N[C@H](C(=O)N[C@H](C(=O)O)c4cc(O)cc(O)c4-c4cc3ccc4O)[C@H](O)c3ccc(c(Cl)c3)Oc3cc2cc(c3O[C@@H]2O[C@H](CO)[C@@H](O)[C@H](O)[C@H]2O[C@H]2C[C@](C)(N)[C@H](O)[C@H](C)O2)Oc2ccc(cc2Cl)[C@H]1O | Bifidobacterium | microbial growth, agar dilution | – | 48 h | MIC | 2 µg/mL |
| CCCCCCCC/C=C\CCCCCCCCNC(=O)CP(=O)(O)O | Bacillus anthracis | microbial growth | STERNE34F2 | – | MIC | 0.1 µg/mL |
| CC1=NN(CNc2ccc(C(=O)O)cc2)C(=O)C1=NNn1c(-c2ccccc2)nc2ccccc2c1=O | Vibrio cholerae | microbial growth, broth dilution | – | 24 h | MIC | 50.5 µM |
| CC(C=CC(O)=C1C(=O)CNC1=O)=CC(C)C1OC2(C)OC(C(O)C=C2C)C1C (stereo not drawn) | Bacillus anthracis | microbial growth | 34F2 | – | MIC | 25 µM |
| CC1=NN(CNc2ccc(O)cc2)C(=O)C1=NNn1c(-c2ccccc2)nc2ccccc2c1=O | Vibrio cholerae | microbial growth, broth dilution | – | 24 h | MIC | 107 µM |
| C=CCCCCCCCCC(=O)C(F)(F)P(=O)(O)O | Bacillus anthracis | microbial growth | STERNE34F2 | – | MIC | > 200 µg/mL |
| O=C1NN=C(N=Cc2ccccc2)C1=NNn1c(-c2ccccc2)nc2ccccc2c1=O | Vibrio cholerae | microbial growth, broth dilution | – | 24 h | MIC | 114 µM |
| CC(C)[C@H](N)C(=O)OCCCCCn1cnc2nc(NCc3ccc(Cl)c(Cl)c3)[nH]c(=O)c21 | Bifidobacterium | microbial growth, agar dilution | – | 48 h | MIC | 32 µg/mL |
| CCCCCCCCCCCCCCCC(=O)NP(=O)(O)O | Bacillus anthracis | microbial growth | STERNE34F2 | – | MIC | > 200 µg/mL |
| CN[C@@H]1[C@H](O)[C@H](NC)[C@H]2O[C@@]3(O)C(=O)C[C@@H](C)O[C@H]3O[C@@H]2[C@H]1O | Bacillus anthracis | microbial growth | STERNE34F2 | – | MIC | 25 µg/mL |
| CCOC(=O)Nc1ccc(NCc2ccc(F)cc2)cc1N | – | MES seizures | rat | intraperitoneal | ED50 | 4.01 mg/kg |
| O=C(O)c1cn(C2CC2)c2cc(N3CCNCC3)c(F)cc2c1=O | Bacillus anthracis | microbial growth | 34F2 | – | MIC | 0.781 µM |
| OC[C@H]1O[C@@H](n2cnc3c(NC4CCCC4)ncnc32)[C@H](O)[C@@H]1O | – | MES seizures | rat | intraperitoneal | ED50 | 6.7 mg/kg |
| CCCCCCCCCCCC(=O)CP(=O)(O)O | Bacillus anthracis | microbial growth | STERNE34F2 | – | MIC | 50 µg/mL |
